Active and inactive are the calls of the source. The rule behind the calls is not given here.
Assays:
[1] = target: Vascular endothelial growth factor receptor 2 (Homo sapiens, UniProt P35968); assay: Inhibition of human KDR
How it was run: (§1)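 Panel of 82 kinases. Radiometric filter-binding assay with ATP at or near Km. Compound tested at 0.01, 0.10 and 1.0 μM. Values expressed as minimum possible fold selectivity against Jak2.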

[2] = Volume of distribution at steady state in Wistar rat at 10 mg/kg, po and 3 mg/kg, iv; type: ADME, organism-based; conditions: in vivo, read-out: Vdss
How it was run: (§2)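 Rat pharmacokinetics. Oral dose 10 mg/kg in 0.1% HPMC. IV dose 3 mg/kg in 40% DMA/40% PEG/20% saline. Clearance, half-life, Vdss and oral bioavailability derived from the plasma profiles.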

[3] = target: Protein kinase C zeta type (Homo sapiens, UniProt Q05513); assay: Inhibition of human PKCzeta; how it was run: as §1
[4] = Half life in Wistar rat at 10 mg/kg, po and 3 mg/kg, iv; type: ADME, organism-based; conditions: in vivo; how it was run: as §2
[5] = target: Casein kinase II subunit alpha (Homo sapiens, UniProt P68400); assay: Inhibition of human recombinant 6 X His-tagged full length CK2alpha expressed in insect sf21 cells using CK2tide as substrate after 20 mins by fluorescence assay
[6] = target: Non-receptor tyrosine-protein kinase TYK2 (Mus musculus) (UniProt Q9R117); assay: (§3) Inhibition of Tyk2 in mouse BA/F3 cells expressing TEL-Tyk2 assessed as inhibition of STAT5 phosphorylation by Western blotting analysis; type: cell-based; conditions: BaF3
Chain of Non-receptor tyrosine-protein kinase TYK2 (Mus musculus) (Q9R117 whole entry): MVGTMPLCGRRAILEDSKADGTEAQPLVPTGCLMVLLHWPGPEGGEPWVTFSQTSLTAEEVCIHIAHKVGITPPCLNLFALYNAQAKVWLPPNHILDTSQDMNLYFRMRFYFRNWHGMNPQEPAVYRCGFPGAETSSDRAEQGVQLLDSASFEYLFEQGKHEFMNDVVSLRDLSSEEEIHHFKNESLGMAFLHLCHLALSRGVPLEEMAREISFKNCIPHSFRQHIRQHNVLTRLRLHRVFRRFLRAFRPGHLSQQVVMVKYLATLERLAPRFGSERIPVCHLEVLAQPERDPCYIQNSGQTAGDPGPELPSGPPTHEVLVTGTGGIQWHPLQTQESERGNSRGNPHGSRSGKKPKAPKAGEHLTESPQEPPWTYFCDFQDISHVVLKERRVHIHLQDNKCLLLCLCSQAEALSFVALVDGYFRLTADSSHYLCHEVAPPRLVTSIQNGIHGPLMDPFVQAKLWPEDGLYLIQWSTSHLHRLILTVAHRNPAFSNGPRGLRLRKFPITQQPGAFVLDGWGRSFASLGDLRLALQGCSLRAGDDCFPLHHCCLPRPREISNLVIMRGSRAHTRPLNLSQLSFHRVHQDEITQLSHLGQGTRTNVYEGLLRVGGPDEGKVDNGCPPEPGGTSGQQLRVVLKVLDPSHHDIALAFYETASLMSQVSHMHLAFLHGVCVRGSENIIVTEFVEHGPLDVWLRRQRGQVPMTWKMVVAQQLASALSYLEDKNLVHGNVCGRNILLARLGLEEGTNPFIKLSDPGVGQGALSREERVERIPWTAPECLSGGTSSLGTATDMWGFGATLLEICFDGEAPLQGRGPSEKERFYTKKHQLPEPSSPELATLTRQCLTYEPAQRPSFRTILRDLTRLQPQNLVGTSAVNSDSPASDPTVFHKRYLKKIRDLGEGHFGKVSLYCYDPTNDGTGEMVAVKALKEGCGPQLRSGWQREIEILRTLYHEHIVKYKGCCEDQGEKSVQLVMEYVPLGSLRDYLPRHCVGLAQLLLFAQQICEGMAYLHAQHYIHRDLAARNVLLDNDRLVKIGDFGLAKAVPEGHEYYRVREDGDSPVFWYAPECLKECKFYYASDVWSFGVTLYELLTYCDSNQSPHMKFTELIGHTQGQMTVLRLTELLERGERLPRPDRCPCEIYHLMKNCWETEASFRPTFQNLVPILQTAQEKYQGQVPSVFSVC

[7] = target: Non-receptor tyrosine-protein kinase TYK2 (Mus musculus, UniProt Q9R117); assay: as §3; type: cell-based; conditions: baf3
Chain of Non-receptor tyrosine-protein kinase TYK2 (Q9R117 whole entry, looked up): as the sequence (Q9R117 whole entry) above

Mus musculus [8] = assay: In vivo inhibition of Jak2 in mouse transfected with mouse BA/F3 cells expressing TEL-Jak2 assessed as inhibition of STAT5 phosphorylation at 10 mg/kg, po after 6 hrs by Western blotting analysis; type: functional, organism-based; parameters: dose 10 mg/kg; conditions: BaF3
How it was run: (§4)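 Mice bearing BaF3 TEL-JAK2 cells given a single oral dose of 3, 5 or 10 mg/kg and sacrificed at various times after dosing. Spleen lysates probed for phospho-STAT5 and total STAT5 by Western blot, and pSTAT5 inhibition assessed.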

[9] = target: Tyrosine-protein kinase JAK3 (Mus musculus, UniProt Q62137); assay: (§5) Inhibition of Jak3 in mouse BA/F3 cells expressing TEL-Jak3 assessed as inhibition of STAT5 phosphorylation by Western blotting analysis; type: cell-based, BaF3
[10] = target: Tyrosine-protein kinase JAK3 (Mus musculus) (UniProt Q62137); assay: as §5; type: cell-based; conditions: BaF3
Chain of Tyrosine-protein kinase JAK3 (Mus musculus) (Q62137 whole entry): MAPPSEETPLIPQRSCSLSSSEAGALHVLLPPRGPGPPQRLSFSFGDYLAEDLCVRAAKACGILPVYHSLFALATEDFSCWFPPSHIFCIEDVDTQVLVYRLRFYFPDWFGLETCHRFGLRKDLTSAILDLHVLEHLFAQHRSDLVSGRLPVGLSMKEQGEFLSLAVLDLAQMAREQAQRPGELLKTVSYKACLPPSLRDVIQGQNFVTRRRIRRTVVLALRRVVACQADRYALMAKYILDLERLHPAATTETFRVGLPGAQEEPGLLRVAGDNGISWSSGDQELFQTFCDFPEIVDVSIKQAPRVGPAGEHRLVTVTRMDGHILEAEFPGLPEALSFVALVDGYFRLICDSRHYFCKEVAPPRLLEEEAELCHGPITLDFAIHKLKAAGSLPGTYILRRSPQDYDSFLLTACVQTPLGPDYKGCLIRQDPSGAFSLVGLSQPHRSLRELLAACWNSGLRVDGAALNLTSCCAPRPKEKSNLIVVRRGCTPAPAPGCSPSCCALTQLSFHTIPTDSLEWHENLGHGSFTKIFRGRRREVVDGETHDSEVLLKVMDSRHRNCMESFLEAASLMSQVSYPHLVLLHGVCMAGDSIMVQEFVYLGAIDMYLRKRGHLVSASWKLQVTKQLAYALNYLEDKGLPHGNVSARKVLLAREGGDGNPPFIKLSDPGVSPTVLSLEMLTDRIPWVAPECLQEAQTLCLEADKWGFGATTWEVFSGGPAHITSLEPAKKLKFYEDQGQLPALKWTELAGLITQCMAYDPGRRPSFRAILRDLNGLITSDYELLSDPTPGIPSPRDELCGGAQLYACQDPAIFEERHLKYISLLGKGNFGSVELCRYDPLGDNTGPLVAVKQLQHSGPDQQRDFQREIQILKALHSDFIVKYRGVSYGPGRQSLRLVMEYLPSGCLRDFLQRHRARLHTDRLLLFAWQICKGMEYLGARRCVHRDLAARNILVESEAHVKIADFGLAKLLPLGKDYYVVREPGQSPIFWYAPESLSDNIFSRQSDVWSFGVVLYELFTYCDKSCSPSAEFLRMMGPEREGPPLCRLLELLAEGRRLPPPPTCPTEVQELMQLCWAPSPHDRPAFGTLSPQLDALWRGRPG

[11] = target: ALK tyrosine kinase receptor (Homo sapiens, UniProt Q9UM73); assay: Inhibition of human ALK; how it was run: as §1
Chain of ALK tyrosine kinase receptor (Q9UM73 whole entry): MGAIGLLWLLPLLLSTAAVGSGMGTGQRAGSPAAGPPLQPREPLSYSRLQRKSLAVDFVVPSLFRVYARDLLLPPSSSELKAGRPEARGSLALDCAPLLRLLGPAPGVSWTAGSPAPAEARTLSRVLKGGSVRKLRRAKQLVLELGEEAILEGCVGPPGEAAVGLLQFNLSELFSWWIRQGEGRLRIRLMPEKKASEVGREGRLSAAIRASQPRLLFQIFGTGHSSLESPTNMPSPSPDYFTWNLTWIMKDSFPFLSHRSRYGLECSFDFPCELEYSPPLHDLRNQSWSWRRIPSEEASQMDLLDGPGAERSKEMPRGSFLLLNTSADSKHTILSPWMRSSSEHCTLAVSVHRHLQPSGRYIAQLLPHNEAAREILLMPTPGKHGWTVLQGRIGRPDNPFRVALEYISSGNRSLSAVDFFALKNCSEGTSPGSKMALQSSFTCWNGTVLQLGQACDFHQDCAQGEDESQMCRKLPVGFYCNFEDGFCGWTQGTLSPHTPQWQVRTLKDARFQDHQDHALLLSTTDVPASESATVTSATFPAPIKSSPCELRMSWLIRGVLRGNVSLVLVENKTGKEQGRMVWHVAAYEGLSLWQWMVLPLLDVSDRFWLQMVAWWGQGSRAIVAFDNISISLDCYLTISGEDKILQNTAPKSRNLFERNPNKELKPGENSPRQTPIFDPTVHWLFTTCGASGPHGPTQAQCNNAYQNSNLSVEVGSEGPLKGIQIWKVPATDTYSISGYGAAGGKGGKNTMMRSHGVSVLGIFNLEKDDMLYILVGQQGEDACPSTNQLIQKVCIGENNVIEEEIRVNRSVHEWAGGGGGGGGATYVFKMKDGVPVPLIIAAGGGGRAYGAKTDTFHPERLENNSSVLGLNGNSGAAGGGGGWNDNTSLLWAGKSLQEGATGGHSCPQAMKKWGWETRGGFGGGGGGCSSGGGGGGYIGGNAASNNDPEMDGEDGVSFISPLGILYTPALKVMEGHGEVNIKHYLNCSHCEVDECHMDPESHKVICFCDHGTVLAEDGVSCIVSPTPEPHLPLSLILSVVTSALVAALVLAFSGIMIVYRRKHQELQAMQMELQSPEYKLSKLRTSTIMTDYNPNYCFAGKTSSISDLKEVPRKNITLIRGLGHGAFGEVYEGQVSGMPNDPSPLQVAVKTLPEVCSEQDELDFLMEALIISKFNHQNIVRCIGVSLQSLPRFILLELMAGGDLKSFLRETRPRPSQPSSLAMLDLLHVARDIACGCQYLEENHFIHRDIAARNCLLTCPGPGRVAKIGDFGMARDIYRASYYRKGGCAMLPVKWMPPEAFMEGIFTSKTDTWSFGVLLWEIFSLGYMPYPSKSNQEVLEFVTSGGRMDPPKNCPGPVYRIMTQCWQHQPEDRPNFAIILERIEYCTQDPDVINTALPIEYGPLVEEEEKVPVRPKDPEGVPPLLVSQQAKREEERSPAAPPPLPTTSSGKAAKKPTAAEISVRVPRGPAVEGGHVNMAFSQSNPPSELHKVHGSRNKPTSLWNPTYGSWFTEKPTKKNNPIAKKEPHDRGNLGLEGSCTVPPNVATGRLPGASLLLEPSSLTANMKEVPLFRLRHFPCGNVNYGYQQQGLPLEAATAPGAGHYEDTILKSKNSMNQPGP

Mus musculus [12] = assay: In vivo inhibition of Jak2 in mouse transfected with mouse BA/F3 cells expressing TEL-Jak2 assessed as inhibition of STAT5 phosphorylation at 3 to 10 mg/kg, po by Western blotting analysis; type: functional, organism-based; conditions: BaF3, TDE = time-dependent effect; how it was run: as §4
[13] = Cytotoxicity against human UKE1 cells expressing Jak2 V617F mutant after 72 hrs by MTS assay; type: functional; conditions: UKE1, 72 h
Canis familiaris = assay: Oral bioavailability in beagle dog at 10 mg/kg; type: ADME, organism-based, Canis lupus familiaris; conditions: in vivo
How it was run: (§6)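 Male beagle dogs. Oral dose 10 mg/kg in 0.1% HPMC, pH 2. IV dose 2.5 mg/kg in 20% TEG/D5W. […] Clearance, Vdss, half-life and oral bioavailability (F%) derived from the plasma profiles.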

[14] = Antitumor activity against human UKE1 cells xenografted in SCID mouse assessed as tumor growth inhibition at 3 mg/kg, po bid administered for 14 days measured on day 28; type: functional; conditions: read-out: TGI
How it was run: (§7)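 UKE-1 cells mixed with matrigel implanted subcutaneously in female SCID mice. On day 15, mice randomized at a mean tumor volume of about 150 mm³. Oral gavage twice daily at 3 or 10 mg/kg, or vehicle, for 14 days. Tumor volume and body weight tracked through the dosing phase.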

UKE1 = assay: Antitumor activity against human UKE1 cells xenografted in po dosed SCID mouse assessed as tumor growth inhibition administered bid for 14 days; type: functional, organism-based; how it was run: as §7
Mus musculus [15] = assay: Toxicity in SCID mouse xenografted with human UKE1 cells assessed as body weight loss at 3 mg/kg, po bid administered for 14 days measured on day 31 (reference value: 7.1%); type: organism-based; parameters: dose 3 mg/kg, route oral; conditions: in vivo, 336 h; how it was run: as §7
[16] = target: Proto-oncogene tyrosine-protein kinase receptor Ret (Homo sapiens, UniProt P07949); assay: Inhibition of human Ret; how it was run: as §1
[17] = Cytotoxicity against mouse BA/F3 cells expressing TEL-Tyk2 after 72 hrs by MTS assay; type: functional; conditions: BaF3, 72 h
How it was run: (§8)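 BaF3 cells transfected with the kinase domain of Jak1, Jak3 or Tyk2 (TEL fusions). Growth inhibition measured as the counter-screen for cellular selectivity.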

[18] = target: Tyrosine-protein kinase JAK1 (Mus musculus) (UniProt P52332); assay: (§9) Inhibition of Jak1 in mouse BA/F3 cells expressing TEL-Jak1 assessed as inhibition of STAT5 phosphorylation by Western blotting analysis; type: cell-based; conditions: BaF3
Chain of Tyrosine-protein kinase JAK1 (Mus musculus) (P52332 whole entry): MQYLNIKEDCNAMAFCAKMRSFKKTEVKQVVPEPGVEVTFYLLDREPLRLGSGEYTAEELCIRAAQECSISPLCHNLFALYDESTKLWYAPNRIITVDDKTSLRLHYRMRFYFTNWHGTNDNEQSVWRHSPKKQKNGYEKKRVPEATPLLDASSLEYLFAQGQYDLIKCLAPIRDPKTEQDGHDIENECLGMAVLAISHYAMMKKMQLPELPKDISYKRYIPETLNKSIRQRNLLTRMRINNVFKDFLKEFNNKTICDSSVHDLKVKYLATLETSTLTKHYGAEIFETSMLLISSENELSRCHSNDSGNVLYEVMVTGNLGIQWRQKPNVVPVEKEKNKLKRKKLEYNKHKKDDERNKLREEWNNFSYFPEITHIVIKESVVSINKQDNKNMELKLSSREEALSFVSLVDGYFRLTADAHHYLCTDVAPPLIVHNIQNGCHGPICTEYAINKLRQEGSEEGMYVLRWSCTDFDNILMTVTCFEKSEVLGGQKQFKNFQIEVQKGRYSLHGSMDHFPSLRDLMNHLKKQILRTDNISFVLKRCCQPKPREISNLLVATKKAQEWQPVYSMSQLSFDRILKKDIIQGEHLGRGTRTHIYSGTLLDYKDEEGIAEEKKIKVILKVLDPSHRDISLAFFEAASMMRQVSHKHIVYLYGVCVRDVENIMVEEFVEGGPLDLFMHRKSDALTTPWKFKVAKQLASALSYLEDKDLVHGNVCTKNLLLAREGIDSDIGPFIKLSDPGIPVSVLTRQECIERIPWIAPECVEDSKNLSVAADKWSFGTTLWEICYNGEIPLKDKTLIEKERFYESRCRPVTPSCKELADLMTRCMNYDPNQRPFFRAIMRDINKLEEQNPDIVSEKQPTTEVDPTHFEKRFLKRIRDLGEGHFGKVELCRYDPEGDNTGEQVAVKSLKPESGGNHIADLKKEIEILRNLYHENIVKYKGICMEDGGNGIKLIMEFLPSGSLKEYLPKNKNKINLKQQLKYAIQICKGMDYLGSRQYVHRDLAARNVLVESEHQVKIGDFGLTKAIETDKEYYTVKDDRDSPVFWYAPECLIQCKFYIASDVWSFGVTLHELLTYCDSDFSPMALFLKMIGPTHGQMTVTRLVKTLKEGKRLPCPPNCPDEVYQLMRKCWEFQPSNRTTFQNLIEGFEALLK

[19] = target: Tyrosine-protein kinase JAK1 (Mus musculus, UniProt P52332); assay: as §9; type: cell-based, BaF3
Chain of Tyrosine-protein kinase JAK1 (P52332 whole entry): as above

[20] = Half life in beagle dog at 2.5 mg/kg, iv; type: ADME, organism-based, Canis lupus familiaris; parameters: dose 2.5 mg/kg, route intravenous; conditions: in vivo; how it was run: as §6
[21] = target: Casein kinase II subunit alpha' (Homo sapiens, UniProt P19784); assay: Inhibition of human CK2alpha2; how it was run: as §1
[22] = Cytotoxicity against mouse BA/F3 cells expressing TEL-Jak3 after 72 hrs by MTS assay; type: functional; conditions: BaF3, 72 h; how it was run: as §8
[23] = target: Fibroblast growth factor receptor 1 (Homo sapiens, UniProt P11362); assay: Inhibition of human FGFR1; how it was run: as §1
[24] = target: Receptor-type tyrosine-protein kinase FLT3 (Homo sapiens, UniProt P36888); assay: Inhibition of human Flt3; how it was run: as §1

With `C[C@H](Nc1nc(Nc2cn(C)cn2)c2cc[nH]c2n1)c1ncc(F)cn1` the IC50 [1] was 22 nM, the Vd [2] was 2.2 L/kg and the IC50 [3] was 200 nM. The half-life [4] was 96 min, the IC50 [5] was greater than 30 µM and the inhibition [6] was “Dose-dependent effect”. For the same molecule, the IC50 [7] was 240 nM, the inhibition (Mus musculus [8]) was “Active” and the IC50 [9] was 2000 nM. The inhibition [10] was “Dose-dependent effect”, the IC50 [11] was 50 nM and the inhibition (Mus musculus [12]) was “tde”. The GI50 [13] was 55 nM, the F (Canis familiaris) was 64% and the inhibition in vivo at 3 mg/kg [14] was 50%. For the same molecule, the TGI (UKE1) was “Dose-dependent effect”, the Activity (Mus musculus [15]) was 7.2% and the IC50 [16] was 46 nM. The GI50 [17] was 760 nM, the inhibition [18] was “Dose-dependent effect” and the IC50 [19] was 260 nM. The half-life [20] was 744 min, the IC50 [21] was 2.7 nM and the GI50 [22] was 1800 nM. The IC50 [23] was 50 nM and the IC50 [24] was 45 nM.
